Screens from PubChem.
Most compounds without a hit are left out; they make up all but 4.6% or so of the library.
RAM inhibit: blocks the yeast RAM network. S. cerevisiae dse1pr::URA3 reporter, 5-FOA growth OD615, 2 d; analog-sensitive cbk1-as2 kinase mutant strain. hit rate 1.8% among 190,000. inhibition, % at 50 µM. AID 868;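 active = inhibition above a set limit, 3 SD over mean compound inhibition, cut at about 8.4% in these data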;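 note: 0% = DMSO-only wells with no growth and 100% = 10 µM 1-NA-PP1 full growth; inhibition rescues growth on 5-FOA so higher OD means more RAM inhibition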
Biofilm kill mix: mixtures killing C. albicans biofilm; AID 1242; inhibition, % at 7.6 µM; C. albicans biofilm persisters + clotrimazole, fluorescence viability; primary screen in compound mixtures of four per well; hit rate 0.02% among 120,000;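 active = inhibition above 30.3% in the primary screen of four-compound pools, then above 30% when the compound was retested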;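 note: compounds exposed to preformed 24 h biofilms for 48 h; 0% = untreated biofilm control and 100% = clotrimazole plus chlorhexidine kill blank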
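Incubation: 24 h biofilm formation, then 48 h compound exposure, 37 °C | Material: C. albicans biofilms | Buffer or medium: RPMI/MOPS medium, pH 7.0 | Measured by: 2-h Alamar Blue fluorescence, 535/590 nm excitation/emission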
WT yeast gro inh: growth inhibition of WT yeast, mitochondrial fusion screen; inhibition, % at 10 µM; mitochondrial fusion phenotypic screen, WT strain; AID 1362; hit rate 2.1% among 190,000; in the data active = inhibition above about 58%; tested in S. cerevisiae
p47phox inh: blocks human p47phox regulatory protein of NADPH oxidases; P14598; p47phox/p22phox peptide binding, fluorescence polarization, 2 h; inhibition, % at 24.7 µM; hit rate 0.53% among 220,000;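 active = inhibition above about 30%, limit read from the data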;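 note: 0% = p47phox with labelled peptide and 100% = labelled peptide alone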
Arbovirus inh: blocks arbovirus infection; arbovirus infection cell-based antiviral screen; inhibition, % at 10 µM; hit rate 0.37% among 200,000; AID 1251; in the data active = inhibition above about 30%
Hck-Nef inh: inhibitors of human Hck kinase activated by Nef; P08631; Recombinant Hck-YEEI plus Nef, Z-Lyte FRET kinase assay; inhibition, % at 20 µM; hit rate 0.68% among 220,000; AID 463187;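 active = Hck-Nef kinase inhibition above about 50%, limit read from the data; inactive = inhibition below that limit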;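 note: 0% = DMSO with Hck plus Nef and 100% = Hck alone without Nef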
Target sequence (P08631 whole entry, looked up): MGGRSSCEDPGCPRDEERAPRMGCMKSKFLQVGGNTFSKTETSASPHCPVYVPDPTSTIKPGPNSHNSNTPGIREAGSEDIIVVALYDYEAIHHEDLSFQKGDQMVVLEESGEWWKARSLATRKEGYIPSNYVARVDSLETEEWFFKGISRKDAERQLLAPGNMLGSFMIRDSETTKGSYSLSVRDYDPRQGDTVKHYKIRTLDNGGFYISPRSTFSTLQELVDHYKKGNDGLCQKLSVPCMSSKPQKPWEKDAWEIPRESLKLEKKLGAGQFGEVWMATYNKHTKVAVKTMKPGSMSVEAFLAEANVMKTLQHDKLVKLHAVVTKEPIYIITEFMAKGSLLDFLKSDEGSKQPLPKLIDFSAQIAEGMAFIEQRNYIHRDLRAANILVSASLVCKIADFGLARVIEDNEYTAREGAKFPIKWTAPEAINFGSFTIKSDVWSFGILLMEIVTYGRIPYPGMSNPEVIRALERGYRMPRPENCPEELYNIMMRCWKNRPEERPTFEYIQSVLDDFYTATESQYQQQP
Active calls of the source: *; · = not tested or not shown.

SMILES | RAM inhibit | Biofilm kill mix | WT yeast gro inh | p47phox inh | Arbovirus inh | Hck-Nef inh
CCCCC(=O)Nc1sc2c(c1-c1nc3ccccc3s1)CCN(C(C)=O)C2 | 1.9 | · | 5.7 | -37.1 | -39.6 | 66.0*
CSc1nc2ccc(NS(=O)(=O)c3c(Cl)cccc3Cl)cc2s1 | 4.6 | 14.0 | 67.1* | -37.0 | 19.8 | 0.9
Cc1ccccc1-n1c(=O)c2ccccc2n2cnnc12 | 2.5 | · | 9.1 | 7.3 | 0.9 | -11.4
c1ccc(CNc2nc(-c3cccs3)nc3ccccc23)cc1 | 1.6 | 16.9 | 70.9* | -25.8 | -5.4 | 0.7
CSc1nc2ccc(NS(=O)(=O)c3ccccc3F)cc2s1 | 2.2 | 19.4 | 12.4 | -6.8 | 9.2 | 0.2
O=C(CSc1nnc(-c2ccncc2)n1-c1ccccc1)N1CCN(c2ccc(Cl)cc2)CC1 | 6.6 | · | -3.3 | -8.8 | -8.7 | 1.4
Clc1nssc1=Nc1ccc(Br)cc1 | 2.0 | 1.0 | 71.3* | 19.6 | 16.8 | -12.1
CCOc1ccc(NC(=S)NN(C)C(=S)Nc2ccc(OCC)cc2)cc1 | 4.4 | 12.5 | 65.4* | -5.3 | -8.3 | 4.6
COc1cc(OC)cc(C(=O)NC(=S)NCc2ccco2)c1 | 9.5* | · | 7.4 | -5.8 | 2.9 | 0.9
Cc1cc(C)cc(NC(=S)N(Cc2ccc(Br)cc2)Cc2ccc(C(=O)O)cc2)c1 | 3.0 | 3.0 | 79.2* | -2.4 | -16.3 | 1.7
COc1ccc(C(CC(=O)c2ccccc2)S(=O)(=O)c2ccc(C)cc2)cc1 (stereo not given) | 9.8* | · | 3.5 | -9.8 | -31.7 | -0.3
NS(=O)(=O)c1ccc(NC(=O)COC(=O)COc2ccc(Br)cc2)cc1 | · | 25.4 | · | -11.5 | · | 11.8
O=C(Nc1ccc(Cl)cn1)C1C(c2ccccc2)C1(Cl)Cl (stereo not given) | -0.9 | 3.2 | 71.1* | 5.0 | -10.7 | 14.2
COc1ccccc1-c1cc(-c2cc(Cl)ccc2O)n[nH]1 | 3.1 | · | -2.9 | -10.0 | 1.9 | -1.0
CCCN(Cc1ccccc1)C(=S)Nc1ccc(OCC)cc1 | -1.2 | 15.6 | 37.2 | 1.9 | 5.3 | 16.2
O=C(CCSc1ccccc1)OCn1nnc2ccccc2c1=O | 1.2 | -0.2 | -4.5 | 1.9 | 0.7 | 20.8
CC(=O)N1c2ccc3ccccc3c2C(C)CC12CCCCC2 (stereo not given) | 10.2* | · | 87.3* | -6.2 | -30.4 | 0.7
Nc1nc(COc2ccc3ccccc3c2)cs1 | 0.0 | · | 74.7* | -3.9 | 1.0 | 4.9
CNC(=S)N(Cc1ccc(OC)cc1)C1CC(=O)N(c2ccc(OC)cc2)C1=O (stereo not given) | 10.4* | 13.4 | -10.9 | 1.4 | -8.5 | -1.0
CCN(CC)c1ccc(C(=O)N/N=C(\C)c2ccc(OC)c(OC)c2)cc1 | 1.8 | 21.1 | -7.7 | -1.8 | -12.1 | 2.8
COc1ccc(OC)c(C(=O)Cn2c3[n+](c4ccc(C(F)(F)F)cc42)CCCCC3)c1 | 0.6 | 10.7 | 7.0 | -7.6 | 0.1 | 2.8
CCOc1ccc(CN(C)C(=O)CCl)cc1 | 1.1 | 9.7 | -26.4 | -14.1 | -29.0 | 18.9
Cc1cccc2c1-c1sc(C(=O)Nc3nccs3)cc1CO2 | 3.2 | · | 0.2 | -27.1 | 82.4* | 11.1
COc1cccc(C(=O)/C=C/Nc2ccc(S(=O)(=O)Nc3onc(C)c3C)cc2)c1 | 8.9* | 16.6 | -14.4 | -8.7 | 4.6 | 3.5
COc1cc(/C=C(\C#N)c2nc3ccccc3s2)cc([N+](=O)[O-])c1O | 6.6 | 21.0 | 66.6* | -85.6 | 36.1* | 22.4
SMILES | RAM inhibit | Biofilm kill mix | WT yeast gro inh | p47phox inh | Arbovirus inh | Hck-Nef inh
O=C(COC(=O)c1ccc(O)cc1)Nc1ccccc1-c1ccccc1 | 1.8 | 5.0 | -10.7 | -9.2 | -2.0 | 2.4
CCN(CC)c1c([N+](=O)[O-])c(=O)oc2ccccc12 | 3.0 | -2.2 | -12.3 | -9.7 | 2.8 | 30.2
CC(=O)CCn1c(=O)n(CCC(C)=O)c(=O)n(CCC(C)=O)c1=O | 0.0 | 9.1 | -8.1 | -6.7 | -3.7 | 0.0
Cn1c(=O)c2c(nc(NN=C3CCCCC3)n2C)n(C)c1=O | -0.6 | 18.6 | -7.8 | 1.7 | 4.8 | 4.2
O=C(/C=C/c1ccccc1)N1CCC(Cc2ccccc2)CC1 | 2.2 | · | 3.2 | -13.6 | 7.3 | 1.3
CC1CC(CC(=O)NC(=S)Nc2ccccc2Cl)C(=O)O1 (stereo not given) | -0.2 | 3.4 | 14.2 | -8.0 | -0.3 | 5.0
Cc1cccc(NC(=S)NNC(=O)CCn2cc(C)cn2)c1 | -0.6 | · | -27.6 | -12.1 | -4.5 | 0.2
CC1CC(N(C(=O)c2ccc(Cl)cc2)c2ccccc2)c2ccccc2N1C(=O)c1ccco1 (stereo not given) | 5.0 | · | 83.6* | 1.7 | -22.8 | -3.7
O=C1/C(=C/c2ccccc2)SC(=S)N1N1C(=O)C2CC2C1=O (stereo not given) | 1.4 | 3.6 | -26.4 | 3.9 | 11.3 | 21.1
CCCCc1c(C)nn(-c2nnc3c4ccccc4n(CC)c3n2)c1C | 0.3 | · | 68.0* | -68.5 | -8.4 | -0.2
Cc1ccc(NC(=O)C2SC(=Nc3ccccc3)C(C(=O)Nc3ccc(Cl)cc3)=C2N)cc1 (stereo not given) | 6.7 | 4.1 | 66.0* | -6.9 | -11.7 | 9.9
CCOC(=O)/C(C#N)=C/C=C1\C=Cc2ccccc2N1CC | 6.2 | 2.2 | 3.6 | 124.5* | 3.7 | 23.8
COc1ccc(C)cc1S(=O)(=O)N1CCC(C(=O)N2CCN(C)CC2)CC1 | 0.5 | 16.2 | 9.6 | -13.2 | 5.1 | -0.5
COc1ccc(Cn2nnnc2C(C(C)C)N2CCc3ccccc32)cc1 (stereo not given) | 11.3* | · | 30.2 | -5.3 | -24.8 | 1.7
CN(c1ccccc1)S(=O)(=O)c1ccc(NC(=S)NC(=O)C2CC2)cc1 | 2.2 | 11.7 | 67.6* | -7.0 | 4.5 | -0.2
O=C(CC1N=C(Cc2ccccc2)NNC1=O)N/N=C/c1ccc([N+](=O)[O-])cc1 (stereo not given) | 2.2 | 3.1 | 2.7 | 0.4 | 2.9 | 15.1
[2H]c1c([2H])c([2H])c(C(=O)c2sc(N3CCCCCC3)nc2-c2ccccc2)c([2H])c1[2H] | 8.8* | · | -2.8 | 2.9 | -2.3 | -0.2
O=C(CNC(=O)c1ccc(Cl)cc1)Nc1ccccc1C(F)(F)F | 4.5 | 16.4 | 1.6 | -9.4 | 5.5 | -5.5
COC(=O)C1=C(CSCc2ccccc2)NC(=O)NC1c1cc(C)ccc1C (stereo not given) | 2.6 | · | -3.5 | -27.7 | 2.8 | -1.4
CC(=O)Nc1ccccc1/C=C/c1ccc2c(C)ccc(O)c2n1 | 0.9 | 8.8 | 15.8 | -3.0 | -4.0 | 1.3
Cc1ccc(N(CCC#N)C(=O)CN2C(=O)NC(Cc3ccccc3)C2=O)cc1 (stereo not given) | 5.6 | 16.4 | 13.8 | -6.2 | 12.1 | 16.4
O=C(CS(=O)(=O)c1c[nH]c2ccccc12)N1CCCCCC1 | 1.5 | 11.8 | -36.3 | -4.5 | 21.0 | 15.6
